Molecules are shown by their SMILES. Activity calls are given as the source filed them. The rule behind the calls is not given here.

The text below walks through data of ChEMBL document CHEMBL1142519, “Synthesis and antiprotozoal activity of cationic 2-phenylbenzofurans” (J Med Chem, 2008).

Series [1] concerns L6. Nature of the series: Cytotoxicity against rat L6 cells. The class given is cell-based. Put shortly:
(§1)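 IC50 values in µM, each the average of duplicate determinations. Parasites were T. b. rhodesiense STIB900 and axenic amastigotes of L. donovani MHOM/SD/62/1S-CL2D. Cytotoxicity was run on rat L6 myoblast cells.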

A short description of series [2]: Selectivity index, ratio of IC50 for rat L6 cells to IC50 for Leishmania donovani MHOM/SD/62/1S-CL2D. The class given is toxicity, cell-based. Conditions: read-out: Ratio IC50. The method, boiled down: (§2)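 Ratio of the L6 rat myoblast cytotoxicity IC50 to the IC50 against the parasite named in the line. Each IC50 is the average of duplicate determinations.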
The nature of series [3]: Selectivity index, ratio of IC50 for rat L6 cells to IC50 for chloroquine-resistant Plasmodium falciparum K1. The class given is toxicity, cell-based. The note with it: read-out: Ratio IC50. Put shortly:
as §2

The test system of series [4] is Trypanosoma brucei rhodesiense. As to the kind of experiment: Antitrypanosomal activity against Trypanosoma brucei rhodesiense STIB 900 bloodstream trypomastigotes. The class given is functional, organism-based. The method, boiled down: as §1
A short description of series [5]: Selectivity index, ratio of IC50 for rat L6 cells to IC50 for Trypanosoma brucei rhodesiense STIB 900. The class given is toxicity, cell-based. Conditions: read-out: Ratio IC50. Put shortly:
as §2

The subject of series [6] is Trypanosoma brucei rhodesiense. Nature of the series: Antitrypanosomal activity against Trypanosoma brucei rhodesiense STIB 900 infected acute mouse model assessed as cured mouse at 5 mg/kg, ip daily for 4 days. On the set-up: dose 5 mg/kg. The class given is functional, organism-based. Put shortly: (§3)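 STIB900 acute mouse model of trypanosomiasis with intraperitoneal dosing. The regimens were daily for 4 days at 20, 5 or 1 mg/kg, or a single 10 mg/kg dose. A cure is a mouse that survives and is parasite-free for 60 days. Average days of survival are also recorded.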

In series [7] the test system is Plasmodium falciparum. As to the kind of experiment: Antiplasmodial activity against chloroquine-resistant Plasmodium falciparum K1. The class given is functional, organism-based. Put shortly:
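In vitro IC50 against chloroquine-resistant P. falciparum K1, reported as the average of duplicate determinations.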

The test system of series [8] is Leishmania donovani. Nature of the series: Antileishmanial activity against Leishmania donovani MHOM/SD/62/1S-CL2D axenic amastigotes. The class given is functional, organism-based. The method, boiled down: as §1
Series [9] relates to Trypanosoma brucei rhodesiense. As to the kind of experiment: Antitrypanosomal activity against Trypanosoma brucei rhodesiense STIB 900 infected acute mouse model assessed as survival time at 5 mg/kg, ip administered daily for 4 days. The class given is functional. Conditions: route intraperitoneal. Put shortly: (§4)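 STIB900 acute mouse model of T. b. rhodesiense infection, with intraperitoneal dosing. Read-out is the average days of survival of treated mice. Cures are counted as mice that survive and stay parasite-free for 60 days.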

Series [10] relates to Trypanosoma brucei rhodesiense. Nature of the series: Antitrypanosomal activity against Trypanosoma brucei rhodesiense STIB 900 infected acute mouse model assessed as survival time at 10 mg/kg, ip. The class given is functional. Conditions: route intraperitoneal. Put shortly: as §4
Series [11] deals with Trypanosoma brucei rhodesiense. Nature of the series: Antitrypanosomal activity against Trypanosoma brucei rhodesiense STIB 900 infected acute mouse model assessed as survival time at 1 mg/kg, ip administered daily for 4 days. The class given is functional. The note with it: route intraperitoneal. Put shortly: as §4
In series [12] the test system is Trypanosoma brucei rhodesiense. As to the kind of experiment: Antitrypanosomal activity against Trypanosoma brucei rhodesiense STIB 900 infected acute mouse model assessed as cured mouse at 1 mg/kg, ip daily for 4 days. The class given is functional, organism-based. On the set-up: dose 1 mg/kg. Put shortly:
as §3

With `c1ccc2[nH]c(-c3ccc4oc(-c5ccc(C6=NCCN6)cc5)cc4c3)nc2c1`, the IC50 in [1] worked out at 6100 nM; in series [4] it was 122 nM; in series [7], 40 nM; in series [8], 5700 nM. The selectivity ratio in [2] stood at 1; in [3] it was 153; in series [5], 50. The outcome in [6] was inactive. The Survival in [9] amounted to 11 days.

Consider `N=C(N)c1cccc(-c2cc3ccc(C(=N)N)cc3o2)c1`, for which the IC50 in [1] came to 131000 nM; in [4], 21 nM; in [7], 4 nM; in series [8] it was 14000 nM. In addition, the selectivity ratio turned out to be 9 in series [2], 32800 in series [3] and 6240 in [5]. Moreover, the outcome in series [6] was inactive. The Survival in [9] worked out at 33 days.

Regarding `N=C(N)c1ccc(-c2cc3cc(C(=N)N)cc(O)c3o2)c(O)c1`, the IC50 in [1] came to 2100 nM; in series [4], 18 nM; in series [7], 61 nM; in series [8], 14000 nM. In addition, the selectivity ratio in [2] was determined as 0.2; in series [3], 34; in series [5] it was 117. In addition, the figures for the Survival in series [10], in series [11] and in series [9] were more than 49.5 days, more than 33.5 days and more than 56.8 days, respectively.

Take `Oc1cc(C2=NCCN2)cc2cc(-c3ccc(C4=NCCN4)cc3)oc12`: the IC50 in series [1] was more than 203000 nM; in series [4], 4 nM; in series [7], 22 nM; in [8] it was 7400 nM. For the same compound, the selectivity ratio in [2] was more than 27; in [3] it was more than 9230; in series [5] it was more than 50800. The Survival in [10] is more than 51.3 days; in series [11], more than 39 days; in series [9] it was more than 49.8 days.

With `COc1cc(C2=NCCN2)ccc1-c1cc2ccc(C3=NCCN3)cc2o1`, the half-inhibitory concentration (IC50) in [1] was 4400 nM; in series [4] it was 49 nM; in [7] it was 77 nM; in series [8], more than 100000 nM. Moreover, the selectivity ratio in series [2] is less than 0.04; in series [3] it was 57; in [5] it was 90. Further, the result in series [6] was inactive. Besides, in series [9], the Survival is 7 days.

Consider `c1ccc2[nH]c(-c3ccc(-c4cc5cc(-c6nc7ccccc7[nH]6)ccc5o4)cc3)nc2c1`, for which the IC50 in [1] was 6700 nM; in series [4] it was 249 nM; in series [7] it was 31 nM; in series [8] it was more than 100000 nM. In addition, the selectivity ratio in [2] is 0.1; in series [3] it was 216; in series [5], 27. In addition, the outcome in series [6] was inactive. Also, in series [9], the Survival was 5.5 days.

For the compound `Oc1ccc(C2=NCCN2)cc1-c1cc2ccc(C3=NCCN3)cc2o1`, the IC50 in series [1] was more than 189000 nM; in series [4], 83 nM; in series [7] it was 103 nM; in [8], 35000 nM. For the same compound, the results for the selectivity ratio in series [2], in series [3] and in series [5] were more than 6, more than 1840 and more than 2280, respectively. In addition, in [6], the result was inactive. Also, the Survival in series [9] came out at 14 days.

Regarding `CC(C)NC(=N)c1ccc(-c2cc3ccc(C(=N)NC(C)C)cc3o2)c(O)c1`, the IC50 in [1] is more than 183000 nM; in series [4], 9 nM; in series [7] it was 597 nM; in series [8], 39000 nM. Moreover, the selectivity ratio in series [2] was more than 5; in series [3], more than 307; in [5], more than 20300. Further, the figures for the Survival in series [10], in series [11] and in [9] were more than 51.8 days, more than 46.5 days and more than 55.5 days, respectively.

As to `CC(C)NC(=N)c1ccc(-c2cc3ccc(C(=N)NC(C)C)cc3o2)cc1`, the IC50 is more than 199000 nM in series [1], 148 nM in series [4], 15 nM in series [7] and 12000 nM in series [8]. Moreover, the selectivity ratio in series [2] is more than 17; in [3] it was more than 13300; in series [5], more than 1340. Moreover, the Survival in series [9] is more than 38.5 days.

`N=C(N)c1ccc(-c2cc3cc(C(=N)N)ccc3o2)c(O)c1`: the IC50 in series [1] was 33300 nM; in series [4], 2 nM; in [7], 4 nM; in series [8], 1800 nM. For the same compound, the selectivity ratio in [2] was 19; in [3] it was 8320; in series [5], 16600. For the same compound, the Survival in [10] is more than 55.3 days; in series [11], 34.8 days; in series [9], more than 54.5 days. Moreover, the outcome in series [12] was inactive.

On to `Oc1cc(C2=NCCN2)ccc1-c1cc2cc(C3=NCCN3)cc(O)c2o1`, for which the IC50 in series [1] is more than 193000 nM; in series [4], 10 nM; in series [7] it was 30 nM; in series [8], 16000 nM. For the same compound, the selectivity ratio in series [2] was more than 12; in series [3], more than 6430; in series [5] it was more than 19300. In addition, the result in series [6] was inactive. In addition, the Survival in [9] was more than 21 days.

With `COc1cc(C(=N)NC(C)C)ccc1-c1cc2ccc(C(=N)NC(C)C)cc2o1`, the IC50 was more than 181000 nM in series [1], 54 nM in series [4], 206 nM in series [7] and 32000 nM in series [8]. The selectivity ratio in series [2] is more than 6; in series [3], more than 879; in [5], more than 3350. Further, the Survival in series [9] was more than 38 days.

Turning to `COc1cc(C(=N)N)ccc1-c1cc2ccc(C(=N)N)cc2o1`, the half-inhibitory concentration (IC50) in series [1] worked out at 108000 nM; in [4], 3 nM; in series [7], 20 nM; in series [8], 3700 nM. Besides, the selectivity ratio in series [2] came out at 29; in series [3] it was 5400; in series [5] it was 36000. Also, the Survival in series [9] is more than 34.5 days.

In the case of `COc1ccc(C2=NCCN2)cc1-c1cc2ccc(C3=NCCN3)cc2o1`, the IC50 in [1] was 11100 nM; in [4] it was 17 nM; in [7], 74 nM; in series [8], 34000 nM. Besides, the figures for the selectivity ratio in series [2], in series [3] and in series [5] were 0.3, 150 and 653, respectively. The outcome in series [6] was inactive. Besides, the Survival in [9] stood at 25 days.

With `Oc1cc(C2=NCCN2)ccc1-c1cc2ccc(C3=NCCN3)cc2o1`, the IC50 in series [1] was more than 193000 nM; in [4] it was 11 nM; in series [7], 98 nM; in series [8] it was 13000 nM. Moreover, the selectivity ratio in series [2] is more than 15; in series [3] it was more than 1970; in series [5], more than 17500. Besides, the result in series [6] was inactive. Further, the Survival in series [9] turned out to be 23 days.

`COc1ccc(C2=NCCN2)cc1-c1cc2cc(C3=NCCN3)ccc2o1`: the IC50 in series [1] is 30800 nM; in series [4], 27 nM; in [7], 65 nM; in series [8], more than 50000 nM. Moreover, the selectivity ratio was less than 0.6 in [2], 474 in series [3] and 1140 in [5]. The outcome in series [6] was inactive. In series [9], the Survival turned out to be 8.5 days.

Regarding `N=C(N)c1ccc(-c2cc3cc(C(=N)N)cc(O)c3o2)cc1`, the IC50 in series [1] was found to be 184000 nM; in series [4], 3 nM; in [7] it was 47 nM; in series [8] it was 5300 nM. The figures for the selectivity ratio in [2], in series [3] and in series [5] were 35, 3920 and 61300, respectively. Besides, the values for the Survival in [10], in series [11] and in series [9] were more than 43 days, more than 30.8 days and more than 60 days, respectively. Moreover, the outcome in series [6] was Active.

Take `N=C(N)c1ccc(-c2cc3ccc(C(=N)N)cc3o2)c(O)c1`: the IC50 in series [1] was more than 221000 nM; in series [4] it was 4 nM; in [7] it was 70 nM; in series [8], 29000 nM. Further, the values for the selectivity ratio in series [2], in series [3] and in [5] were more than 8, more than 3160 and more than 55200, respectively. In addition, the Survival in series [9] is more than 39 days.

Regarding `COc1cc(C(=N)NC(C)C)ccc1-c1cc2cc(C(=N)NC(C)C)ccc2o1`, the IC50 was 98100 nM in [1], 74 nM in series [4], 20 nM in [7] and 1500 nM in series [8]. In addition, the results for the selectivity ratio in [2], in series [3] and in series [5] were 67, 4900 and 1330, respectively. In addition, the outcome in series [6] was inactive. Further, the Survival in series [9] is more than 39 days.

By IC50 is commonly meant the point on the concentration scale where inhibition reaches its midpoint. Higher therefore signals lower potency.
